The record followed here is ChEMBL document CHEMBL1135836, “Cyclodextrin-derived host molecules as reversal agents for the neuromuscular blocker rocuronium bromide: synthesis and structure-activity relationships” (J Med Chem, 2002).

Common to all, as to format: functional
Assay [1] has as its system Felis catus. The assay can be described thus: Percentage of maximum change in blood pressure in anesthetized cat dosed at 0.2 umol/kg (by bolus injection). The method, boiled down: (§1)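 Anaesthetized cats, left for 1 h after surgery to stabilize. Tibialis anterior twitch was evoked via the sciatic nerve with supramaximal 0.25 ms pulses at 0.1 Hz. Rocuronium in phosphate buffer (pH 4) was infused continuously (10.24 ± 1.31 nmol kg-1 min-1). Increasing doses of agent in saline were then given as iv boluses while mean arterial blood pressure and heart rate were recorded; means of three independent experiments.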

Assay [2] concerns Felis catus. The assay can be described thus: Percentage of maximum change in blood pressure in anesthetized cat dosed at 0.4 umol/kg (by bolus injection). In outline:
as §1

The subject of assay [3] is Felis catus. The assay can be described thus: Percentage of maximum change in blood pressure in anesthetized cat dosed at 0.6 umol/kg (by bolus injection). In outline: as §1
Assay [4] concerns Felis catus. The assay can be described thus: Percentage of maximum change in blood pressure in anesthetized cat dosed at 0.8 umol/kg (by bolus injection). The method, boiled down: as §1
For assay [5], the system named is Felis catus. The assay is described as follows: % of maximum change of decrease in HR by vagal stimulation in anesthetized cat at 0.2umol/kg, by bolus injection.
Assay [6] deals with Felis catus. The assay is described as follows: % of maximum change of decrease in HR by vagal stimulation in anesthetized cat at 0.4umol/kg, by bolus injection.
For assay [7], the system named is Cavia porcellus. The assay can be described thus: In vivo reversal activity versus ~90% block by rocuronium in guinea pig. In outline: (§2)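 Male Dunkin-Hartley guinea pigs (600-900 g), anaesthetized ip with pentobarbitone 10 mg/kg plus urethane 1000 mg/kg, tracheotomized and ventilated. Continuous iv rocuronium infusion (~10 nmol kg-1 min-1) was raised to a steady 85-90% block. Increasing iv doses of agent were given cumulatively. ED50 = 50% recovery versus preblock twitch, by regression. Mean ± SEM of at least two experiments, or one.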

Assay [8] relates to Felis catus. The assay can be described thus: Percentage of maximum change in blood pressure in anesthetized cat dosed at 1.0 umol/kg (by bolus injection). The method, boiled down: as §1
In assay [9] the test system is Felis catus. The assay can be described thus: Percentage of maximum change in blood pressure in anesthetized cat dosed at 1.2 umol/kg (by bolus injection). In outline:
as §1

In assay [10] the test system is Felis catus. The assay is described as follows: Percentage of maximum change in blood pressure in anesthetized cat dosed at 1.4 umol/kg (by bolus injection). The method, boiled down:
as §1

Assay [11] deals with Felis catus. The assay can be described thus: Percentage of maximum change in blood pressure in anesthetized cat dosed at 1.6 umol/kg (by bolus injection). In outline:
as §1

Assay [12] deals with Felis catus. The assay is described as follows: % of maximum change of increase in contraction of nictitating membrane in anesthetized cat at 0.2umol/kg, by bolus injection.
Assay [13] concerns Felis catus. The assay is described as follows: % of maximum change of increase in contraction of nictitating membrane in anesthetized cat at 0.6umol/kg, by bolus injection.
Assay [14] has as its system Felis catus. The assay is described as follows: % of maximum change of increase in contraction of nictitating membrane in anesthetized cat at 0.8umol/kg, by bolus injection.
Assay [15] has as its system Felis catus. The assay is described as follows: % of maximum change of increase in contraction of nictitating membrane in anesthetized cat at 1.0umol/kg, by bolus injection.
Assay [16] deals with Felis catus. The assay is described as follows: % of maximum change of increase in contraction of nictitating membrane in anesthetized cat at 1.2umol/kg, by bolus injection.
The subject of assay [17] is Felis catus. The assay can be described thus: % of maximum change of increase in contraction of nictitating membrane in anesthetized cat at 1.4umol/kg, by bolus injection.
The test system of assay [18] is Felis catus. The assay is described as follows: % of maximum change of increase in contraction of nictitating membrane in anesthetized cat at 1.6umol/kg, by bolus injection.
Assay [19] relates to Felis catus. The assay can be described thus: % of maximum change of increase in contraction of nictitating membrane in anesthetized cat at 1.8umol/kg, by bolus injection.
Assay [20] has as its system Felis catus. The assay can be described thus: % of maximum change of decrease in HR by vagal stimulation in anesthetized cat at 0.6umol/kg, by bolus injection.
The subject of assay [21] is Felis catus. The assay is described as follows: % of maximum change of decrease in HR by vagal stimulation in anesthetized cat at 0.8umol/kg, by bolus injection.
The test system of assay [22] is Felis catus. The assay is described as follows: % of maximum change of decrease in HR by vagal stimulation in anesthetized cat at 1.0umol/kg, by bolus injection.
Assay [23] has as its system Felis catus. The assay can be described thus: % of maximum change of decrease in HR by vagal stimulation in anesthetized cat at 1.2umol/kg, by bolus injection.
Assay [24] deals with Felis catus. The assay can be described thus: % of maximum change of decrease in HR by vagal stimulation in anesthetized cat at 1.4umol/kg, by bolus injection.
Assay [25] has as its system Felis catus. The assay is described as follows: % of maximum change of decrease in HR by vagal stimulation in anesthetized cat at 1.6umol/kg, by bolus injection.
Assay [26] deals with Felis catus. The assay is described as follows: % of maximum change of decrease in HR by vagal stimulation in anesthetized cat at 1.8umol/kg, by bolus injection.
Assay [27] deals with Felis catus. The assay is described as follows: Percentage of maximum change of heart rate in anesthetized cat at 0.2umol/kg, by bolus injection. In outline: as §1
Assay [28] concerns Felis catus. The assay is described as follows: Percentage of maximum change of heart rate in anesthetized cat at 0.6umol/kg, by bolus injection. In outline: as §1
Assay [29] relates to Felis catus. The assay can be described thus: Percentage of maximum change of heart rate in anesthetized cat at 0.8umol/kg, by bolus injection. The method, boiled down: as §1
Assay [30] has as its system Felis catus. The assay can be described thus: Percentage of maximum change of heart rate in anesthetized cat at 1.0umol/kg, by bolus injection. The method, boiled down:
as §1

The subject of assay [31] is Felis catus. The assay is described as follows: Percentage of maximum change of heart rate in anesthetized cat at 1.2umol/kg, by bolus injection. In outline: as §1
In assay [32] the test system is Felis catus. The assay can be described thus: Percentage of maximum change of heart rate in anesthetized cat at 1.4umol/kg, by bolus injection. The method, boiled down:
as §1

The test system of assay [33] is Felis catus. The assay can be described thus: Percentage of maximum change of heart rate in anesthetized cat at 1.6umol/kg, by bolus injection. In outline:
as §1

Assay [34] concerns Felis catus. The assay is described as follows: Percentage of maximum change of heart rate in anesthetized cat at 1.8umol/kg, by bolus injection. In outline:
as §1

The subject of assay [35] is Cavia porcellus. The assay can be described thus: In vivo reversal activity versus ~90% block by rocuronium in guinea pig, expressed as % of maximum reversal at 0.3 umol/kg conc. In outline:
as §2

The species named for assay [36] is Mus musculus. The assay is described as follows: In vitro reversal activity versus ~90% block by rocuronium in isolated mouse hemidiaphragm, expressed as % of maximum reversal at 3.6 uM conc.
The species entered for assay [37] is Mus musculus. The assay is described as follows: In vitro reversal activity versus ~90% block by rocuronium in isolated mouse hemidiaphragm, expressed as effective conc.
In assay [38] the test system is Felis catus. The assay is described as follows: Percentage of maximum change of heart rate in anesthetized cat at 0.4umol/kg, by bolus injection. The method, boiled down: as §1
Assay [39] deals with Felis catus. The assay is described as follows: Percentage of maximum change in blood pressure in anesthetized cat dosed at 1.8 umol/kg (by bolus injection). In outline:
as §1

Assay [40] concerns Felis catus. The assay can be described thus: % of maximum change of increase in contraction of nictitating membrane in anesthetized cat at 0.4umol/kg, by bolus injection.
The subject of assay [41] is Cavia porcellus. The assay is described as follows: In vivo reversal activity versus ~90% block by rocuronium in guinea pig, expressed as % of maximum reversal at 7.3 umol/kg conc. The method, boiled down:
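Male Dunkin-Hartley guinea pigs (600-900 g) anaesthetized ip with pentobarbitone 10 mg/kg plus urethane 1000 mg/kg, tracheotomized and artificially ventilated. Continuous iv rocuronium bromide infusion (~10 nmol kg-1 min-1) raised until steady-state twitch block of 85-90%. Increasing single iv doses of reversal agent given by a separate catheter. Max reversal is peak twitch recovery versus preblock height at highest dose tested; means ± SEM, n ≥ 2 or single experiment.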

Assay [42] is filed under the species Mus musculus. The assay is described as follows: In vitro reversal activity versus ~90% block by rocuronium in isolated mouse hemidiaphragm, expressed as % of maximum reversal at 14.4 uM conc.

The structures appear in SMILES notation.

With `O=C([O-])CCSCC1O[C@@H]2O[C@@H]3C(CSCCC(=O)[O-])O[C@H](O[C@@H]4C(CSCCC(=O)[O-])O[C@H](O[C@@H]5C(CSCCC(=O)[O-])O[C@H](O[C@@H]6C(CSCCC(=O)[O-])O[C@H](O[C@@H]7C(CSCCC(=O)[O-])O[C@H](O[C@@H]8C(CSCCC(=O)[O-])O[C@H](O[C@@H]9C(CSCCC(=O)[O-])O[C@H](O[C@H]1C(O)C2O)C(O)C9O)C(O)C8O)C(O)C7O)C(O)C6O)C(O)C5O)C(O)C4O)C(O)C3O.[Na+].[Na+].[Na+].[Na+].[Na+].[Na+].[Na+].[Na+]` (some centres undefined), the BP is recorded as -7.3 mmHg with Felis catus [1]; -6.5 mmHg with Felis catus [2]; 3.5 mmHg with Felis catus [3]; -3.3 mmHg in the assay with Felis catus [4]; -3.2 mmHg in the assay on Felis catus [8]; -3.3 mmHg in the assay on Felis catus [9]. Also, the BP is -3.3 mmHg with Felis catus [10], -5 mmHg in the assay with Felis catus [11] and -5 mmHg in the assay on Felis catus [39]. Moreover, the Decrease is given as -2.9% with Felis catus [5]; -6.7% in the assay with Felis catus [6]; -6.7% in the assay with Felis catus [20]; 2.2% in the assay on Felis catus [21]; 0% in the assay with Felis catus [22]; 0% in the assay on Felis catus [23]. Moreover, the Decrease with Felis catus [24] is 0.7%; in the assay with Felis catus [25] it was 0%; with Felis catus [26], 11%. In addition, the median effective dose (ED50) in the assay with Cavia porcellus [7] was 0.03 µmol/kg. In addition, the Max change is given as 0% in the assay on Felis catus [12]; 0% in the assay with Felis catus [13]; 3.7% with Felis catus [14]; 8.7% with Felis catus [15]; 3.7% in the assay with Felis catus [16]; 3.7% with Felis catus [17]. The Max change in the assay with Felis catus [18] is reported as 3.7%; in the assay on Felis catus [19], 12.5%; in the assay with Felis catus [40], 0%. Moreover, the HR in the assay with Felis catus [27] is -4.1%; in the assay with Felis catus [28] it was -7.5 beats min-1; in the assay on Felis catus [29], -6.3 beats min-1; with Felis catus [30] it was -3.4 beats min-1; with Felis catus [31], -4 beats min-1; in the assay on Felis catus [32], -3.7 beats min-1. Moreover, the HR in the assay with Felis catus [33] is recorded as -6.9 beats min-1; in the assay with Felis catus [34] it was -14.3 beats min-1; in the assay with Felis catus [38], -5.5 beats min-1. Further, the Max reversal came out at 92.5% in the assay on Cavia porcellus [35] and 95.1% in the assay listed under Mus musculus [36]. Also, in the assay filed under Mus musculus [37], the concentration for a half-maximal effect (EC50) was 1.2 µM.
For `CNC(=O)CSCC1O[C@@H]2O[C@@H]3C(CSCC(=O)NC)O[C@H](O[C@@H]4C(CSCC(=O)NC)O[C@H](O[C@@H]5C(CSCC(=O)NC)O[C@H](O[C@@H]6C(CSCC(=O)NC)O[C@H](O[C@@H]7C(CSCC(=O)NC)O[C@H](O[C@@H]8C(CSCC(=O)NC)O[C@H](O[C@@H]9C(CSCC(=O)NC)O[C@H](O[C@H]1C(O)C2O)C(O)C9O)C(O)C8O)C(O)C7O)C(O)C6O)C(O)C5O)C(O)C4O)C(O)C3O` (some centres undefined), the 50% effective dose (ED50) in the assay on Cavia porcellus [7] was 1.54 µmol/kg. In addition, the results for the Max reversal with Cavia porcellus [41] and in the assay listed under Mus musculus [42] were 102.2% and 79.6%, respectively. Further, in the assay filed under Mus musculus [37], the EC50 is 6.4 µM.

One may read the ED50 as the dose at which the effect has come halfway, by size or by number of responders. As a reminder, the EC50 is the concentration that produces a half-maximal response.
